# Values joined by “and” are separate entries in the source; they are usually repeats but may differ in a detail not shown here. Identical values can stand only once. Active and inactive are the calls of the source.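 Rule for the calls: active = inhibition above 20% at 50 µM; inactive = the rest.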
# Target: Kelch-like ECH-associated protein 1 (Homo sapiens) (UniProt Q14145)
# Assay: Keap1 Kelch binding to Nrf2 peptide inhibition, confirmation, orthogonal assay for Keap1-Nrf2 interaction inhibitor project, biophysical, competitive SPR, dry powder (AID 651876)
# Details: stronger effect = higher value
# Summary of the method: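 System – Keap1 Kelch domain, biochemical · Probe or stimulus – biotinylated 16mer Nrf2 peptide captured on streptavidin CM5 surface · Timing – room-temperature preincubation, 25 °C binding · Signal – Double-referenced surface plasmon resonance, initial association-phase slopes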
# Sequence of Kelch-like ECH-associated protein 1 (Homo sapiens) (Q14145 whole entry, looked up): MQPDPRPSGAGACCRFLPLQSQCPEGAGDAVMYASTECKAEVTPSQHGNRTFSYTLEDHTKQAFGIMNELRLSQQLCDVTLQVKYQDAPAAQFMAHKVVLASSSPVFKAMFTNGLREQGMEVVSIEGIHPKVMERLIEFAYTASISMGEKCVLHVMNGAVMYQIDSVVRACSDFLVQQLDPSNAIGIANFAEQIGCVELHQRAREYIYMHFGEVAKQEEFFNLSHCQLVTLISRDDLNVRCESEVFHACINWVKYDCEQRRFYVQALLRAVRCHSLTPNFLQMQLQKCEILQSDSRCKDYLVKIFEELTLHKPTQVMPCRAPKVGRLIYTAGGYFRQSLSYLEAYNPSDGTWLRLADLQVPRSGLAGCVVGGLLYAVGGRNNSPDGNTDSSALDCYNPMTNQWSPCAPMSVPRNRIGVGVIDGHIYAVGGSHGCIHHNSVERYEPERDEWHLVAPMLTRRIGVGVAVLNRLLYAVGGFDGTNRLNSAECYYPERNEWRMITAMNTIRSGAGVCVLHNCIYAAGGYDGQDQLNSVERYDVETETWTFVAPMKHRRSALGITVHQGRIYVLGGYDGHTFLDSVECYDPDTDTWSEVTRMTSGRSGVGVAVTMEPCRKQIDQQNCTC
Compound,inhibition (at 50 µM),"inhibition (inhibition, at 5 µM)"
Cc1ccc(S(=O)(=O)Nc2cc(C(C(=O)OC(C)C)C(=O)C(F)(F)F)c(O)c3ccccc23)cc1 (stereo not given),80.3%,30.2%
O=C(O)CCCC(=O)N1CCc2ccccc2C1CN1C(=O)c2ccccc2C1=O (stereo not given),2.3% (inactive),6.4%
O=C(O)CCC(=O)N1CCc2ccccc2C1CN1C(=O)c2ccccc2C1=O (stereo not given),11.4% (inactive),-2.3%
O=C(O)[C@H]1CCCC[C@H]1C(=O)N1CCc2ccccc2[C@H]1CNS(=O)(=O)c1ccccc1,12.9% (inactive),-3.1%
NC(=O)[C@H]1CCCC[C@H]1C(=O)N1CCc2ccccc2[C@H]1CN1C(=O)c2ccccc2C1=O,36.7%,5.6%
CC(=O)Nc1cc(NS(=O)(=O)c2c(C)cc(C)cc2C)c2ccccc2c1O,13.9% (inactive),9.6%
Cc1ccc(S(=O)(=O)NC2=CC(=N[C@@H](C)C(=O)OC(C)(C)C)C(=O)c3ccccc32)c(C)c1,10.5% (inactive),-5.37%
O=C(NC[C@@H]1c2ccccc2CCN1C(=O)[C@@H]1CCCC[C@@H]1C(=O)O)c1ccccc1,-3.5% (inactive),1.5%
Cc1ccc(S(=O)(=O)NC[C@@H]2c3ccccc3CCN2C(=O)[C@@H]2CCCC[C@@H]2C(=O)O)c(C)c1,17.1% (inactive),0.1%
Cc1cc(C)c(S(=O)(=O)Nc2nc(NCCO)nc3ccccc23)c(C)c1,6.8% (inactive),3.6%
O=S(=O)(Nc1nc(NCC2CCCCC2)nc2ccccc12)c1ccccc1,7% (inactive),-1.7%
CCOC(=O)Cc1nc(NS(=O)(=O)c2c(C)cc(C)cc2C)c2ccccc2n1,4.3% (inactive),5.5%
O=C(O)[C@H]1C2C=CC(C2)[C@H]1C(=O)N1CCc2ccccc2C1CN1C(=O)c2ccccc2C1=O (stereo not given in full),42.4%,4.9%
O=C(NCCc1ccccc1)c1ccccc1C(=O)NC[C@@H]1c2ccccc2CCN1C(=O)C1CCCCC1C(=O)O (stereo not given in full),47.1%,3.3%
O=C(O)[C@H]1CCCC[C@H]1C(=O)N1CCC2=C(CCCC2)C1CN1C(=O)c2ccccc2C1=O (stereo not given in full),,12.5% and -3.6%
COc1ccc(CCN=C2C=C(NS(=O)(=O)c3c(C)cc(C)cc3C)c3ccccc3C2=O)cc1,8% (inactive),0%
O=C(O)C1CCCCC1C(=O)N1CCc2ccccc2[C@H]1C(=O)NCCc1ccccc1 (stereo not given in full),-3.7% (inactive),-5.5%
Cc1ccc(S(=O)(=O)NC(=O)[C@@H]2c3ccccc3CCN2C(=O)[C@@H]2CCCC[C@@H]2C(=O)O)cc1,,0.2% and -3.9%
Cc1cc(C)c(S(=O)(=O)Nc2cc(C(C(=O)OC(C)C)C(=O)C(F)(F)F)c(O)c3ccccc23)c(C)c1 (stereo not given),105%,79.7%
O=C(O)C1CCCCC1C(=O)N1CCc2ccccc2C1c1ccccc1 (stereo not given),3.2% (inactive),-2%
O=C(O)c1ccccc1C(=O)NC[C@@H]1c2ccccc2CCN1C(=O)[C@@H]1CCCC[C@@H]1C(=O)O,9.5% (inactive),0.9%
O=C(O)C1CCCCC1C(=O)N1CCc2ccccc2C1CN1C(=O)[C@H]2CCCC[C@H]2C1=O (stereo not given in full),65.5%,19.1%

Compound,inhibition (at 50 µM),"inhibition (inhibition, at 5 µM)"
Cc1ccc(S(=O)(=O)NNc2nc(C(C(=O)OC(C)C)C(=O)C(F)(F)F)nc3ccccc23)cc1 (stereo not given),28.3%,4.9%
O=C(O)C1CCCCC1C(=O)NCC1c2ccccc2CCN1C(=O)Cc1ccccc1 (stereo not given),-4% (inactive),3.3%
O=C(O)[C@H]1CCCC[C@H]1C(=O)N1CCc2ccccc2C1CCN1C(=O)c2ccccc2C1=O (stereo not given in full),8.8% (inactive) and 2.3% (inactive),-2.2% and 0.5%
O=C1c2ccccc2C(=O)N1CC1c2ccccc2CCN1C(=O)Cc1ccccc1 (stereo not given),3.5% (inactive),3.1%
COC(=O)C1CCCCC1C(=O)N1CCc2ccccc2C1CN1C(=O)c2ccccc2C1=O (stereo not given),6.8% (inactive),3.3%
Cc1cc(C)c(S(=O)(=O)Nc2nc(C(C(=O)OC(C)C)C(=O)C(F)(F)F)nc3ccccc23)c(C)c1 (stereo not given),1.9% (inactive),-4.5%
CC(C)OC(=O)C(C(=O)C(F)(F)F)c1cc(NS(=O)(=O)c2ccccc2)c2ccccc2c1O (stereo not given),59%,12.7%
O=C1c2ccccc2C(=O)N1C[C@@H]1c2ccccc2CCN1C(=O)C1CCCCC1,2.1% (inactive),-0.3%
COC(=O)CNc1nc(NS(=O)(=O)c2c(C)cc(C)cc2C)c2ccccc2n1,8.5% (inactive),1.1%
O=C(O)/C=C\C(=O)N1CCc2ccccc2C1CN1C(=O)c2ccccc2C1=O (stereo not given),21.5%,1.1%
Cc1cc(C)c(S(=O)(=O)Nc2ncnc3ccccc23)c(C)c1,1.5% (inactive),-0.6%
O=C(O)C1CCCCC1C(=O)N1CCc2ccccc2C1CN1Cc2ccccc2C1=O (stereo not given),77.7%,27.7%
CCOC(=O)C(C(=O)OCC)c1nc(NS(=O)(=O)c2c(C)cc(C)cc2C)c2ccccc2n1,-2.5% (inactive),-6%
COC(=O)C(C(=O)OC)c1cc(NS(=O)(=O)c2c(C)cc(C)cc2C)c2ccccc2c1O,93.1%,65.9%
O=C(NC[C@@H]1c2ccccc2CCN1C(=O)[C@@H]1CCCC[C@@H]1C(=O)O)OCC1c2ccccc2-c2ccccc21,3.6% (inactive),5%
O=C(O)c1ccccc1C(=O)N1CCc2ccccc2C1CN1C(=O)c2ccccc2C1=O (stereo not given),9.9% (inactive),1.9%
COC(=O)[C@H]1CCCC[C@H]1C(=O)N1CCc2ccccc2[C@H]1CN1C(=O)c2ccccc2C1=O,1.6% (inactive),-0.6%
O=C(NC[C@@H]1c2ccccc2CCN1C(=O)[C@@H]1CCCC[C@@H]1C(=O)O)c1ccccc1CO,39.3%,7.3%
O=C(O)C1CCCCC1C(=O)N1CCc2ccccc2C1CN1C(=O)c2ccccc2S1(=O)=O (stereo not given),68.1%,18.5%
O=C(NC[C@@H]1c2ccccc2CCN1C(=O)[C@@H]1CCCC[C@@H]1C(=O)O)c1ccc(CCl)cc1,22.7%,-1%
O=C(O)C1CCCCC1C(=O)N1CCc2ccccc2C1CN1C(=O)Cc2ccccc2C1=O (stereo not given),77%,36.6%
O=C(O)[C@H]1CCCC[C@H]1C(=O)NC(CN1C(=O)c2ccccc2C1=O)c1ccccc1 (stereo not given in full),0.3% (inactive),0.3%

Compound,inhibition (at 50 µM),"inhibition (inhibition, at 5 µM)"
O=C(NCCCN1CCOCC1)c1ccccc1C(=O)NC[C@@H]1c2ccccc2CCN1C(=O)C1CCCCC1C(=O)O (stereo not given in full),43.8%,6.9%
O=C(O)[C@H]1CCCC[C@H]1C(=O)N1CCc2ccccc2[C@H]1CNS(=O)(=O)c1ccc([N+](=O)[O-])cc1,26.7%,4%
CC(C)CNc1nc(NS(=O)(=O)c2ccccc2)c2ccccc2n1,3.3% (inactive),1%
O=C(NCCO)c1ccccc1C(=O)NC[C@@H]1c2ccccc2CCN1C(=O)C1CCCCC1C(=O)O (stereo not given in full),32.1%,7.5%
O=C(O)[C@@H]1CCCN1C(=O)N1CCc2ccccc2[C@H]1CN1C(=O)c2ccccc2C1=O,30.3%,1.7%
COc1ccccc1CCNC(=O)[C@@H]1c2ccccc2CCN1C(=O)C1CCCCC1C(=O)O (stereo not given in full),-4.2% (inactive) and -2.2% (inactive),-12.8% and -7.2%
O=C(NC[C@@H]1c2ccccc2CCN1C(=O)[C@@H]1CCCC[C@@H]1C(=O)O)c1ccc(CN2CCOCC2)cc1,24.9%,-1.2%
NC(=O)c1ccccc1C(=O)NC[C@@H]1c2ccccc2CCN1C(=O)[C@@H]1CCCC[C@@H]1C(=O)O,83%,38.6%
O=C(Oc1cc(CN2C(=O)c3ccccc3C2=O)c2ccccc2[n+]1[O-])c1cccc(Cl)c1,7.85% (inactive),-2.91%
CCOC(=O)C(C(=O)OCC)c1cc(CN2C(=O)c3ccccc3C2=O)c2ccccc2n1,8.32% (inactive),11.9%
O=C(O)CC(=O)N1CCc2ccccc2C1CN1C(=O)c2ccccc2C1=O (stereo not given),2.1% (inactive),-2.4%
CCOC(=O)C(C(=O)OCC)c1cc(CNS(=O)(=O)c2ccc(C)cc2C)c2ccccc2n1,4.8% (inactive),3.9%
Cc1ccc(S(=O)(=O)NNc2nc(NCC(N)=O)nc3ccccc23)cc1,-9.9% (inactive),-3.5%
Cc1ccccc1S(=O)(=O)Nc1cc(C(C(=O)OC(C)C)C(=O)C(F)(F)F)c(O)c2ccccc12 (stereo not given),86.4%,49.5%
Cc1ccc(S(=O)(=O)NNc2nc(N3CC(O)CC3C(=O)O)nc3ccccc23)cc1 (stereo not given),-0.9% (inactive),-1.1%
O=C(O)[C@H]1CCCC[C@H]1C(=O)N1CCc2ccccc2[C@H]1CNc1nc(Cl)nc2ccccc12,3.7% (inactive),-1.3%
C=CC(=O)NC[C@@H]1c2ccccc2CCN1C(=O)[C@@H]1CCCC[C@@H]1C(=O)O,1.1% (inactive),-5.2%
O=C(Cc1ccccc1)NC[C@@H]1c2ccccc2CCN1C(=O)[C@@H]1CCCC[C@@H]1C(=O)O,36.9%,7%
Cc1cc(C)c(S(=O)(=O)Nc2cc(C(C(=O)OCc3ccccc3)C(=O)OCc3ccccc3)c(O)c3ccccc23)c(C)c1,7.1% (inactive),4.69%
O=C(O)C1CCCCC1C(=O)Nc1ccccc1CN1C(=O)c2ccccc2C1=O (stereo not given),5.5% (inactive),3.8%
Cc1ccc(S(=O)(=O)Nc2cc(C(C(=O)OC(C)C)C(=O)C(F)(F)F)c(O)c3ccccc23)c(C)c1 (stereo not given),97%,57.8%
O=C(O)C1CCCCC1C(=O)N1CCCCC1CN1C(=O)c2ccccc2C1=O (stereo not given),13.5% (inactive),0.4%
